According to ChEMBL document CHEMBL2390836, “Synthesis and antitumor activities of naturally occurring oleanolic acid triterpenoid saponins and their derivatives” (Eur J Med Chem, 2013):

Assays:
Type in all cases: functional, cell-based
[1] = tested on: A-375; experiment: Cytotoxicity against human A375 cells after 72 hrs by sulforhodamine B assay; settings: A-375, 72 h
In short: (§1)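 Cells seeded in 96-well plates and exposed in triplicate to a concentration gradient at 37 °C for 72 h. Total protein staining with sulforhodamine B was the read-out. IC50 was calculated by the Logit method from at least three independent experiments.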

[2] = tested on: A549; experiment: Cytotoxicity against human A549 cells after 72 hrs by sulforhodamine B assay; settings: A549, 72 h; in short: as §1
[3] = tested on: HL-60; experiment: Cytotoxicity against human HL60 cells after 72 hrs by MTT assay; settings: HL-60, 72 h
In short: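 HL-60 human promyelocytic leukemia cells were plated in 96 wells and treated in triplicate with graded concentrations at 37 °C for 72 h. Viability was read by MTT reduction. IC50 was obtained by the Logit method from at least three independent experiments.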

| Compound | IC50 [1] [µM] | IC50 [2] [µM] | IC50 [3] [µM] |
| --- | --- | --- | --- |
| C[C@@H]1O[C@@H](O[C@H]2[C@H](O[C@H]3CC[C@]4(C)[C@H]5CC=C6[C@@H]7CC(C)(C)CC[C@]7(C(=O)O)CC[C@@]6(C)[C@]5(C)CC[C@H]4C3(C)C)OC[C@@H](O)[C@@H]2O)[C@H](O)[C@H](O)[C@H]1O | 5 | 10.7 | 3.6 |
| CC1(C)CC[C@]2(C(=O)O)CC[C@]3(C)C(=CC[C@@H]4[C@@]5(C)CC[C@H](O[C@@H]6O[C@H](CO)[C@@H](O)[C@H](O)[C@H]6O[C@@H]6O[C@H](CO)[C@@H](O)[C@H](O)[C@H]6O)C(C)(C)[C@@H]5CC[C@]43C)[C@@H]2C1 [ACUTOSIDE A] | 10.3 | 15.3 | 12.5 |
| C[C@@H]1O[C@@H](O[C@H]2[C@H](O[C@H]3CC[C@]4(C)[C@H]5CC=C6[C@@H]7CC(C)(C)CC[C@]7(C(=O)O)CC[C@@]6(C)[C@]5(C)CC[C@H]4C3(C)C)O[C@H](CO)[C@H](O)[C@@H]2O)[C@H](O)[C@H](O)[C@H]1O | 5.1 | 12.4 | 2.5 |
| C[C@@H]1O[C@@H](O[C@H]2[C@H](O[C@H]3CC[C@]4(C)[C@H]5CC=C6[C@@H]7CC(C)(C)CC[C@]7(C(=O)O[C@@H]7O[C@H](CO[C@@H]8O[C@H](CO)[C@@H](O)[C@H](O)[C@H]8O)[C@@H](O)[C@H](O)[C@H]7O)CC[C@@]6(C)[C@]5(C)CC[C@H]4C3(C)C)OC[C@@H](O)[C@@H]2O)[C@H](O)[C@H](O[C@@H]2O[C@H](CO)[C@@H](O)[C@H](O)[C@H]2O)[C@H]1O | > 20 | > 20 | > 20 |
| C[C@@H]1O[C@@H](O[C@H]2[C@H](O[C@H]3CC[C@]4(C)[C@H]5CC=C6[C@@H]7CC(C)(C)CC[C@]7(C(=O)O)CC[C@@]6(C)[C@]5(C)CC[C@H]4C3(C)C)OC[C@H](O)[C@@H]2O)[C@H](O)[C@H](O[C@@H]2O[C@H](CO)[C@@H](O[C@@H]3O[C@H](CO)[C@@H](O)[C@H](O)[C@H]3O)[C@H](O)[C@H]2O)[C@H]1O | 5.9 | 7.9 | 3.5 |
| C[C@@H]1O[C@@H](O[C@H]2[C@H](O[C@H]3CC[C@]4(C)[C@H]5CC=C6[C@@H]7CC(C)(C)CC[C@]7(C(=O)O)CC[C@@]6(C)[C@]5(C)CC[C@H]4C3(C)C)OC[C@H](O[C@@H]3O[C@H](CO)[C@@H](O)[C@H](O)[C@H]3O)[C@@H]2O)[C@H](O)[C@H](O[C@@H]2O[C@H](CO)[C@@H](O[C@@H]3O[C@H](CO)[C@@H](O)[C@H](O)[C@H]3O)[C@H](O)[C@H]2O)[C@H]1O | 3.5 | 6.2 | 3.1 |
| C[C@@H]1O[C@@H](O[C@H]2[C@H](O[C@H]3CC[C@]4(C)[C@H]5CC=C6[C@@H]7CC(C)(C)CC[C@]7(C(=O)O)CC[C@@]6(C)[C@]5(C)CC[C@H]4C3(C)C)OC[C@H](O)[C@@H]2O)[C@H](O)[C@H](O[C@@H]2OC[C@@H](O)[C@H](O)[C@H]2O)[C@H]1O | 8.9 | 15.4 | 3.4 |
| CC[C@@]1(O)C(=O)OCc2c1cc1n(c2=O)Cc2cc3cc(O)ccc3nc2-1 [HYDROXYCAMPTOTHECIN] | 0.15 | 0.56 | 0.25 |
| C[C@@H]1O[C@@H](O[C@H]2[C@H](O[C@H]3CC[C@]4(C)[C@H]5CC=C6[C@@H]7CC(C)(C)CC[C@]7(C(=O)O)CC[C@@]6(C)[C@]5(C)CC[C@H]4C3(C)C)OC[C@@H](O)[C@@H]2O)[C@H](O)[C@H](O[C@@H]2OC[C@@H](O)[C@H](O)[C@H]2O)[C@H]1O | 6.3 | 11.5 | 4.5 |
| C[C@@H]1O[C@@H](O[C@H]2[C@H](O[C@H]3CC[C@]4(C)[C@H]5CC=C6[C@@H]7CC(C)(C)CC[C@]7(C(=O)O[C@@H]7O[C@H](CO[C@@H]8O[C@H](CO)[C@@H](O[C@@H]9O[C@@H](C)[C@H](O)[C@@H](O)[C@H]9O)[C@H](O)[C@H]8O)[C@@H](O)[C@H](O)[C@H]7O)CC[C@@]6(C)[C@]5(C)CC[C@H]4C3(C)C)OC[C@@H](O)[C@@H]2O)[C@H](O)[C@H](O)[C@H]1O | 7.3 | 10.5 | 3.2 |
| C[C@@H]1O[C@@H](O[C@H]2[C@H](O)[C@@H](O)[C@H](OC[C@H]3O[C@@H](OC(=O)[C@]45CCC(C)(C)C[C@H]4C4=CC[C@@H]6[C@@]7(C)CC[C@H](O[C@@H]8OC[C@@H](O)[C@H](O)[C@H]8O)C(C)(C)[C@@H]7CC[C@@]6(C)[C@]4(C)CC5)[C@H](O)[C@@H](O)[C@@H]3O)O[C@@H]2CO)[C@H](O)[C@H](O)[C@H]1O | 13.5 | 11.9 | 5.7 |
| CC1(C)CC[C@]2(C(=O)O)CC[C@]3(C)C(=CC[C@@H]4[C@@]5(C)CC[C@H](O[C@@H]6O[C@H](CO)[C@H](O)[C@H](O)[C@H]6O[C@@H]6O[C@H](CO)[C@@H](O)[C@H](O)[C@H]6O)C(C)(C)[C@@H]5CC[C@]43C)[C@@H]2C1 | 9.7 | 17.9 | 10.1 |
| C[C@@H]1O[C@@H](O[C@H]2[C@H](O[C@H]3CC[C@]4(C)[C@H]5CC=C6[C@@H]7CC(C)(C)CC[C@]7(C(=O)O[C@@H]7O[C@H](CO[C@@H]8O[C@H](CO)[C@@H](O)[C@H](O)[C@H]8O)[C@@H](O)[C@H](O)[C@H]7O)CC[C@@]6(C)[C@]5(C)CC[C@H]4C3(C)C)OC[C@@H](O)[C@@H]2O)[C@H](O)[C@H](O[C@@H]2OC[C@@H](O)[C@H](O)[C@H]2O)[C@H]1O | > 20 | > 20 | > 20 |
| C[C@@H]1O[C@@H](O[C@H]2[C@H](O[C@H]3CC[C@]4(C)[C@H]5CC=C6[C@@H]7CC(C)(C)CC[C@]7(C(=O)O)CC[C@@]6(C)[C@]5(C)CC[C@H]4C3(C)C)OC[C@H](O)[C@@H]2O)[C@H](O)[C@H](O[C@@H]2OC[C@@H](O[C@@H]3O[C@H](CO)[C@@H](O)[C@H](O)[C@H]3O)[C@H](O)[C@H]2O)[C@H]1O | 22.1 | > 20 | 4.2 |
| C[C@@H]1O[C@@H](O[C@H]2[C@H](O[C@H]3CC[C@]4(C)[C@H]5CC=C6[C@@H]7CC(C)(C)CC[C@]7(C(=O)O)CC[C@@]6(C)[C@]5(C)CC[C@H]4C3(C)C)OC[C@@H](O)[C@@H]2O)[C@H](O)[C@H](O[C@@H]2O[C@H](CO)[C@@H](O)[C@H](O)[C@H]2O)[C@H]1O | 5.5 | 14.7 | 4.6 |
| C[C@@H]1O[C@@H](O[C@H]2[C@H](O[C@H]3CC[C@]4(C)[C@H]5CC=C6[C@@H]7CC(C)(C)CC[C@]7(C(=O)O[C@@H]7O[C@H](CO[C@@H]8O[C@H](CO)[C@@H](O)[C@H](O)[C@H]8O)[C@@H](O)[C@H](O)[C@H]7O)CC[C@@]6(C)[C@]5(C)CC[C@H]4C3(C)C)OC[C@@H](O)[C@@H]2O)[C@H](O)[C@H](O[C@@H]2O[C@H](CO)[C@@H](O[C@@H]3O[C@H](CO)[C@@H](O)[C@H](O)[C@H]3O)[C@H](O)[C@H]2O)[C@H]1O | > 20 | > 20 | > 20 |
| C[C@@H]1O[C@@H](O[C@H]2[C@H](O[C@H]3CC[C@]4(C)[C@H]5CC=C6[C@@H]7CC(C)(C)CC[C@]7(C(=O)O)CC[C@@]6(C)[C@]5(C)CC[C@H]4C3(C)C)OC[C@H](O)[C@@H]2O)[C@H](O)[C@H](O)[C@H]1O | 8.4 | 15.8 | 9.2 |
| C[C@@H]1O[C@@H](O[C@H]2[C@H]3OC(c4ccccc4)OC[C@H]3O[C@@H](O[C@H]3CC[C@]4(C)[C@H]5CC=C6[C@@H]7CC(C)(C)CC[C@]7(C(=O)O)CC[C@@]6(C)[C@]5(C)CC[C@H]4C3(C)C)[C@@H]2O[C@@H]2O[C@@H](C)[C@H](O)[C@@H](O)[C@H]2O)[C@H](O)[C@H](O)[C@H]1O (some centres undefined) | > 20 | > 20 | > 20 |
| C[C@@H]1O[C@@H](O[C@H]2[C@H](O[C@H]3CC[C@]4(C)[C@H]5CC=C6[C@@H]7CC(C)(C)CC[C@]7(C(=O)O)CC[C@@]6(C)[C@]5(C)CC[C@H]4C3(C)C)O[C@H](CO)[C@@H](O)[C@@H]2O[C@@H]2O[C@@H](C)[C@H](O)[C@@H](O)[C@H]2O)[C@H](O)[C@H](O)[C@H]1O | > 20 | > 20 | > 20 |
| C[C@@H]1O[C@@H](O[C@@H]2[C@@H](O)[C@H](C)O[C@@H](O[C@H]3[C@H](O[C@H]4CC[C@]5(C)[C@H]6CC=C7[C@@H]8CC(C)(C)CC[C@]8(C(=O)O)CC[C@@]7(C)[C@]6(C)CC[C@H]5C4(C)C)OC[C@@H](O)[C@@H]3O)[C@@H]2O)[C@H](O)[C@H](O)[C@H]1O | 8.4 | 16.2 | 9.3 |
| C[C@@H]1O[C@@H](O[C@H]2[C@H](O[C@H]3CC[C@]4(C)[C@H]5CC=C6[C@@H]7CC(C)(C)CC[C@]7(C(=O)O)CC[C@@]6(C)[C@]5(C)CC[C@H]4C3(C)C)OC[C@H](O)[C@@H]2O)[C@H](O)[C@H](O[C@@H]2O[C@H](CO)[C@@H](O)[C@H](O)[C@H]2O)[C@H]1O | 12.1 | 16.7 | 6.1 |
| C[C@@H]1O[C@@H](O[C@@H]2[C@@H](O)[C@H](O[C@H]3CC[C@]4(C)[C@H]5CC=C6[C@@H]7CC(C)(C)CC[C@]7(C(=O)O)CC[C@@]6(C)[C@]5(C)CC[C@H]4C3(C)C)O[C@H](CO)[C@H]2O)[C@H](O)[C@H](O)[C@H]1O | > 20 | > 20 | > 20 |
| COc1cccc2c1C(=O)c1c(O)c3c(c(O)c1C2=O)C[C@@](O)(C(=O)CO)C[C@@H]3O[C@H]1C[C@H](N)[C@H](O)[C@H](C)O1 [DOXORUBICIN] | 0.75 | 0.56 | 0.9 |
